# Screens (PubChem)
# rCAG RNA binder: r(CAG) repeat RNA binding; 370,000 tested, 1.3% active; TO-PRO-1 dye displacement fluorescence; inhibition, % at 3 µM; AID 651821;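 active = inhibition above the plate cutoff, the mean of all test compounds on that plate plus 3 SD, cut at about 35% in these data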;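 also: 0% = DMSO alone and 100% = 100 µM mitoxantrone as full dye displacement; higher means more dye released from RNA so lower well fluorescence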
# Rev-erbA mod: modulates human Rev-erb alpha binding to DNA; activity, % at 10 µM; P20393; Rev-erbα–FITC-DNA binding, fluorescence polarization, 90 min; 370,000 tested, 0.79% active;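 active = activity above about 14%, limit read from the data; passing the limit was not always enough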;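 also: 0% = DMSO wells with 35 nM protein and 100% = DMSO wells with 750 nM protein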
# NR2E3 ag-1: human photoreceptor-specific nuclear receptor agonism; AID 602229; inhibition of corepressor binding, % at 3.98 µM; Q9Y5X4; CHO-S Gal4-NCOR/VP16-NR2E3 two-hybrid, luciferase; 360,000 tested, 0.35% active;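 active = inhibition above the mean of all tested compounds plus 3 SD, cut at about 70% in these data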;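 also: 0% = DMSO with NR2E3 transfected cells and 100% = cells lacking NR2E3 construct; higher means lower luciferase signal from less NR2E3 corepressor binding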
# Target sequence (Q9Y5X4 whole entry, looked up, the tested form may be a part): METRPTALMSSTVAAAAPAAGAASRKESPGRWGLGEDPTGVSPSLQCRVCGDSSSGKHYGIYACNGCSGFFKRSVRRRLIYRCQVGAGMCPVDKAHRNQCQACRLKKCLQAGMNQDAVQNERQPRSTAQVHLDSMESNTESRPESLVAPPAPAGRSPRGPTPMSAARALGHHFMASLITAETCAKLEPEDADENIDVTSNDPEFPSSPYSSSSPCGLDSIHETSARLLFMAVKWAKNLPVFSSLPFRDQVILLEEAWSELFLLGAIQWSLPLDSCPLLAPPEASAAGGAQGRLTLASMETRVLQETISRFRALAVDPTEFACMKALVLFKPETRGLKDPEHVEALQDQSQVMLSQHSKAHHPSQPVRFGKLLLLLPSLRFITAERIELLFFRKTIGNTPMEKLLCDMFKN
# PG9 Ab binder: binds the HIV-1 gp120 antibody PG9; TR-FRET gp120-PG9 antibody binding; inhibition, % at 6.7 µM; 360,000 tested, 0.43% active; AID 624416; in the data active = inhibition above about 8.5%
# NR2E3 ag-2: NR2E3 (human) agonism | Q9Y5X4 | AID 2300 | inhibition of corepressor binding, % at 4.78 µM | GST-NR2E3/biotin-RetCOR TR-FRET, 1536-well | 320,000 tested, 0.12% active;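 active = percent inhibition above the cutoff of mean plus 3 SD of all tested compounds, set per screening campaign, cut at about 20% in these data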;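 also: 0% = DMSO wells and 100% = biotin wells as full block of FRET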
#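 System: GST-tagged NR2E3 plus biotinylated RetCOR corepressor; Buffer or medium: pH 7.5 Tris-based buffer; Probe or stimulus: RetCOR corepressor, biotinylated, 7 nM; Doses: compound at 4.8 µM, single dose; Schedule: 5 h incubation at 4 °C; Technique: time-resolved FRET; Evaluation: percent inhibition of TR-FRET ratio; Replication: one well per compound, singlicate testing.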
# PG9 binder conf: confirmation of small molecules binding HIV-1 gp120 antibody PG9 | AID 651571 | inhibition, % at 6.7 µM | TR-FRET PG9 antibody binding, biochemical | shares compounds with PG9 Ab binder | 1,500 tested, 90% active; in the data active = inhibition above about 9%
# PGV04 counter: binds control antibody PGV04 in PG9 binder counter-screen | AID 651604 | TR-FRET PGV04 antibody-gp120 binding, biochemical | inhibition, % at 6.7 µM | 1,500 tested, 95% active | shares compounds with PG9 Ab binder; in the data active = inhibition above about 9.5%
# PG9 bind DR: small molecules binding HIV-1 gp120 antibody PG9. shares compounds with PG9 Ab binder. TR-FRET PG9 antibody-gp120 binding inhibition. IC50, µM. 95 tested, under 10 active. AID 651848; in the data active = IC50 below about 10 µM
# PGV04 binding DR: binds control antibody PGV04 in PG9 counter-screen; TR-FRET binding to control antibody PGV04; shares compounds with PG9 Ab binder; 95 tested, 20% active; IC50, µM
# PG126 binding DR: binds control antibody PG126 in PG9 counter-screen. AID 651939. 95 tested, 20% active. shares compounds with PG9 Ab binder. IC50, µM. TR-FRET binding to antibody PG126, counterscreen
# Rev-erbA confirm: confirmation of modulators of human Rev-erb alpha DNA binding. Rev-erb alpha FITC-DNA binding, fluorescence polarization, 90 min. AID 1259319. shares compounds with Rev-erbA mod. 3,000 tested, 61% active. activation, % at 25 µM;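 active = activation at or above a set limit, or at least 3 SD above the negative control mean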;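 also: 0% = 35 nM protein with DMSO and 100% = 750 nM protein high control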
# RORg DNA counter: RORgamma DNA-binding activity, dose-response counter-screen; IC50, µM; purified RORgamma protein-FITC-DNA binding, fluorescence polarization; shares compounds with Rev-erbA mod; 910 tested, 8% active;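 active = Compounds whose fitted half-maximal concentration for disrupting protein-DNA binding is below 10 micromolar; the record names Rev-erb in its text, so the target is in doubt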
# The depositor's hits bear a star; i = inactive; / = no result given. The list is not random: actives were taken first. Their share in the collection is about 2.6%. Rule as the data show it, unless noted: active = IC50 below about 9 µM; inactive = the rest.
SMILES,rCAG RNA binder,Rev-erbA mod,NR2E3 ag-1,PG9 Ab binder,NR2E3 ag-2,PG9 binder conf,PGV04 counter,Rev-erbA confirm,others
COC(=O)CSc1nc(C)c(C(=O)Nc2ccccc2C)c(-c2ccc(Cl)cc2)c1C#N,3.4,26.1*,-17.1,9.1*,-1.0,7.2,16.3*,11.4,
CC(=O)Nc1ccc(S(=O)(=O)Nc2nc(CN3CCOCC3)nc3sc4c(c23)CCCC4)cc1,32.7,-8.2,-15.2,0.6,-0.9,/,/,/,
CC(C)c1ccc(-c2cc(C(=O)N3CCOCC3)c3cc(Br)ccc3n2)cc1,-0.1,63.1*,-42.4,16.8*,4.3,29.8*,35.7*,28.1*,
Cc1c(NC(=O)c2ccc3c(c2)OCO3)cccc1-c1nc2ccccc2s1,-0.3,13.0,-29.3,2.0,-0.4,/,/,/,
COc1cccc(CNC(=O)c2cc3c(C)nc4ccccc4c3o2)c1,3.4,-8.4,33.5,0.8,1.7,/,/,/,
COc1ccc2[nH]c(=O)cc(C(=O)O)c2c1,8.3,-3.1,32.8,-1.3,-3.3,/,/,/,
COc1ccc(-c2cc(-c3ccccc3)c(C#N)c(SCC(=O)Nc3ncc(C)s3)n2)cc1,17.8,25.9*,-2.1,27.5*,2.9,6.2,10.0*,42.1*,RORg DNA counter=>40
CCOc1ccc(OCC)c(NC(=O)c2[nH]c(C)c(C(C)=O)c2C)c1,0.5,59.0*,-24.2,15.9*,10.7,10.9*,8.2,51.5*,PG9 bind DR=>67;PGV04 binding DR=3.55*;PG126 binding DR=3.91*;RORg DNA counter=>40
COc1ccc(C(CNC(=O)c2ccc(C)c(S(=O)(=O)N3CCOCC3)c2)N2CCCC2)cc1 (stereo not given),4.5,-0.9,-5.6,-0.5,/,/,/,/,
CC1(C)CC(=O)C=C(Nc2cccc(Cl)c2Cl)C1,-0.4,2.0,-13.0,-1.2,0.8,/,/,/,
COc1ccc(C2CCc3cc(OC)c(OC)cc3C2NC=O)cc1OC (stereo not given),0.4,4.6,-20.1,-1.5,/,/,/,/,
O=C(COc1ccc(Cl)cc1Cl)Nc1ccc(-c2ccc(N3CCOCC3)nn2)cc1,3.5,-20.6,-70.6,-7.9,-219.9,/,/,/,
Nc1ccc(C#Cc2ccc3c(=O)c4ccccc4oc3c2)cc1,9.4,-5.4,-124.7,0.9,3.4,/,/,/,
O=C(Cn1c(=S)[nH]c2ccccc2c1=O)N1CCc2ccccc2C1,1.1,34.8*,-10.9,32.1*,-3.2,33.0*,51.4*,22.8*,
O=C(C1=C(O)C(=O)N(CC2CCCO2)C1c1ccccc1[N+](=O)[O-])c1ccco1 (stereo not given),3.4,-0.2,-20.9,0.3,3.1,/,/,/,
Cc1cc(C)c(NC(=O)CSc2nc3ncc(Br)cc3[nH]2)c(C)c1,2.3,124.0*,2.6,39.3*,0.2,40.9*,64.8*,98.9*,RORg DNA counter=>40
CSc1ccc(-c2nc(CSCC(=O)NCCCN3CCCC3=O)c(C)o2)cc1,-6.4,-0.8,31.6,-1.1,1.0,/,/,/,
CCOC(=O)c1cc2sc(C)cc2n1CC(=O)NCc1ccc(F)cc1,1.2,26.8*,-19.1,59.4*,1.9,49.3*,74.7*,11.5,
Cc1ccc(C(=O)OCC(=O)N2CCNC2=O)c(C)c1,-1.6,-5.2,-98.7,0.2,/,/,/,/,
CCOC(=O)c1sc(NC(=O)CN(CC)CC)c(C(=O)OCC)c1C,0.9,43.1*,2.0,17.0*,-0.3,1.3,3.0,10.7,
COc1cc2cc(Br)cc(Br)c2nc1C,4.4,36.6*,-8.8,47.5*,18.9,39.7*,53.7*,22.2*,
CCc1cccc(NC(=O)c2ccc(Cn3c(=O)[nH]c4ccsc4c3=O)cc2)c1,2.8,54.6*,-26.1,24.7*,11.7,29.1*,40.2*,60.3*,RORg DNA counter=i
COc1ccc(N(CC(=O)NC2CC3CCC2C3)S(=O)(=O)c2ccccc2)cc1Cl (stereo not given),-5.0,1.5,-6.4,-1.1,/,/,/,/,
Nc1nc2c(ncn2[C@@H]2O[C@H](C(=O)NC3CCCCC3)[C@@H](O)[C@H]2O)c(=O)[nH]1,0.8,3.6,/,-1.0,/,/,/,/,
C=CCN1C=C(C(=O)OCC)C(=O)CC1,0.4,-6.9,/,-1.0,/,/,/,/,
SMILES,rCAG RNA binder,Rev-erbA mod,NR2E3 ag-1,PG9 Ab binder,NR2E3 ag-2,PG9 binder conf,PGV04 counter,Rev-erbA confirm,others
C=CCn1c(NC(=O)c2ccc(C)cc2)nc2ccccc21,-1.1,27.3*,-15.6,39.5*,-1.2,26.3*,40.3*,-0.8,
COC(=O)c1ccc2nc(NC(=O)CCS(=O)(=O)c3ccccc3)sc2c1,-3.2,43.4*,-6.4,14.9*,5.7,24.7*,35.8*,17.9*,
COc1ccc(Br)cc1-c1nc2c(c(=O)[nH]c(=O)n2Cc2ccccc2)n1C,0.9,92.2*,-18.5,45.1*,0.8,68.9*,19.8*,51.9*,PG9 bind DR=9.53*;PGV04 binding DR=5.15*;PG126 binding DR=5.7*;RORg DNA counter=>40
NC(=O)c1nsc(C(=O)N(c2ccccc2)C(C(=O)NCc2ccc(F)cc2)c2ccc(O)cc2)c1N (stereo not given),12.2,20.4*,11.8,9.9*,5.6,4.1,9.8*,11.6,
Cc1cc2nc(-c3ccc(SCC(=O)Nc4ccc(S(=O)(=O)N5CCCC5)cc4)nc3)[nH]c2cc1C,15.7,30.9*,-101.0,16.1*,-27.1,8.3,27.1*,31.8*,
CCn1c(=NC(=O)c2ccc(N3C(=O)CCC3=O)cc2)sc2c(OC)ccc(OC)c21,15.0,81.8*,-24.5,15.9*,2.1,30.6*,55.5*,95.7*,RORg DNA counter=i
COCC(=O)Nc1ncc(S(=O)(=O)c2ccc([N+](=O)[O-])cc2)s1,0.7,4.0,-10.1,1.1,0.0,/,/,/,
O=C(Cn1cnc2c(oc3nc4c(cc32)CCCC4)c1=O)Nc1cccc(Cl)c1,18.8,57.1*,2.1,9.1*,6.8,25.6*,25.0*,17.0,PG9 bind DR=>67;PGV04 binding DR=i;PG126 binding DR=i
